48 variants from the RNAGym collection of RNA variant scans (doi:10.1002/anie.201605470) can be followed below.

B1: Osa-1-4 twister ribozyme (parent)
chain: CCGCCUAACACUGCCAAUGCCGGUCCCAAGCCCGGAUAAAAGUGGAGGGGGCGG

The variants in the series derive from B1. Kind of series: self-cleavage, relative activity (ratio to wild type); higher = more cleavage; co-transcriptional. A digest of the protocol:
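The 48 positions downstream of the cleavage site in a DNA template for a 54-nucleotide Oryza sativa twister ribozyme carried 97 % wild-type base and 1 % of each other base. After in vitro transcription (2 h, 37 °C) with co-transcriptional self-cleavage, the RNA was reverse-transcribed with a template-switching oligonucleotide, PCR-amplified and deep-sequenced. Relative activity is the fraction cleaved, judged by reads with or without upstream sequence and normalised to wild type.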
On to CCGCCUAACACUGCCAAUGCCGGUCCCAAACCCGGAUAAAAGUGUAGGGGGCGG [G30A G45U], for which the self-cleavage came out at 0.02. Take CCGCCUAACACUGCCAAUGCCGGUCCCAAACCCGGAUAAAAGUGCAGGGGGCGG [G30A G45C]: the self-cleavage stood at 0.02. For the variant CCGCCUAACACUGCCAAUGCCGGUCCCAAACCCGGAUAAAAGUGAAGGGGGCGG [G30A G45A], the self-cleavage is 0.03. As to CCGCCUAACACUGCCAAUGCCGGUCCCAUGCCCGGAUAAAAGUGAAGGGGGCGG [A29U G45A], the self-cleavage came out at 0.03. As for CCGCCUAACACUGCCAAUGCCGGUCCCAUGCCCGGAUAAAAGUGUAGGGGGCGG [A29U G45U], the figure is 0.03; as for CCGCCUAACACUGCCAAUGCCGGUCCCAUGCCCGGAUAAAAGUGCAGGGGGCGG [A29U G45C], 0.03; as for CCGCCUAACACUGCCAAUGCCGGUCCCAUGCUCGGAUAAAAGUGGAGGGGGCGG [A29U C32U], 0.03. With CCGCCUAACACUGCCAAUGCCGGUCCCAUGCGCGGAUAAAAGUGGAGGGGGCGG [A29U C32G], the self-cleavage amounted to 0.03.

As for CCGCCUAACACUGCCAAUGCCGGUCCCAAACCCGGAUAAAAGUGGAAGGGGCGG [G30A G47A], the self-cleavage stood at 0.03. On to CCGCCUAACACUGCCAAUGCCGGUCCCAAACCCGGAUAAAAGUGGACGGGGCGG [G30A G47C], for which the self-cleavage was 0.02.

As to CCGCCUAACACUGCCAAUGCCGGUCCCAAACCCGGAUAAAAGUGGAUGGGGCGG [G30A G47U], the self-cleavage turned out to be 0.02. Regarding CCGCCUAACACUGCCAAUGCCGGGCCCAUGCCCGGAUAAAAGUGGAGGGGGCGG [A29U U24G], the self-cleavage was determined as 0.01. The same measure for CCGCCUAACACUGCCAAUGCCGGACCCAUGCCCGGAUAAAAGUGGAGGGGGCGG [A29U U24A]: 0.32; for CCGCCUAACACUGCCAAUGCCGGCCCCAUGCCCGGAUAAAAGUGGAGGGGGCGG [A29U U24C]: 0.06; for CCGCCUAACACUGCCAAUGCCGGUCCCAUGCCCGGAUAAAAGUGGAGGUGGCGG [A29U G49U]: 0.02. As for CCGCCUAACACUGCCAAUGCCGGUCCCAUGCCCGGAUAAAAGUGGAGGCGGCGG [A29U G49C], the figure is 0.04; as for CCGCCUAACACUGCCAAUGCCGGUCCCAUGCCCGGAUAAAAGUGGAGGAGGCGG [A29U G49A], 0.03; as for CCGCCUAACACUGCCAAUGCCGGUCCCAUGCCCGGAUAAAAGUGGAGGGGGCGA [A29U G54A], 0.09.

Take CCGCCUAACACUGCCAAUGCCGGUCCCAUGCCCGGAUAAAAGUGGAGGGGGCGU [A29U G54U]: the self-cleavage amounted to 0.27. The same measure for CCGCCUAACACUGCCAAUGCCGGUCCCAUGCCCGGAUAAAAGUGGAGGGGGCGC [A29U G54C]: 0.06. As for CCGCCUAACACUGCCAAUGCCGGUCCCAAACCCGGAUAAAAGUCGAGGGGGCGG [G30A G44C], the figure is 0.04; as for CCGCCUAACACUGCCAAUGCCGGUCCCAAACCCGGAUAAAAGUUGAGGGGGCGG [G30A G44U], 0.04. The same measure for CCGCCUAACACUGCCAAUGCCGGUCCCAAACCCGGAUAAAAGUAGAGGGGGCGG [G30A G44A]: 0.04; for CCGCCUAACACUGCCAAUGCCGGUCCCAUGCCCGGAUAAAAGUGGAGGGGGUGG [A29U C52U]: 0.19; for CCGCCUAACACUGCCAAUGCCGGUCCCAUGCCCGGAUAAAAGUGGAGGGGGGGG [A29U C52G]: 0.12.

Consider CCGCCUAACACUGCCAAUGCCGGUCCCAUGCCCGGAUAAAAGUGGAGGGGGAGG [A29U C52A], for which the self-cleavage stood at 0.08. Take CCGCCUAACACUGCCAAUGCCGGUCCCAUGCCCGGAUAAAAGUGGAGGGGGCAG [A29U G53A]: the self-cleavage stood at 0.07. As for CCGCCUAACACUGCCAAUGCCGGUCCCAUGCCCGGAUAAAAGUGGAGGGGGCUG [A29U G53U], the figure is 0.06. As for CCGCCUAACACUGCCAAUGCCGGUCCCAUGCCCGGAUAAAAGUGGAGGGGGCCG [A29U G53C], the figure is 0.04; as for CCGCCUAACACUGCCAAUGCCGGUCCCAAACCCCGAUAAAAGUGGAGGGGGCGG [G30A G34C], 0.05; as for CCGCCUAACACUGCCAAUGCCGGUCCCAAACCCAGAUAAAAGUGGAGGGGGCGG [G30A G34A], 0.11. The same measure for CCGCCUAACACUGCCAAUGCCGGUCCCAAACCCUGAUAAAAGUGGAGGGGGCGG [G30A G34U]: 0.04; for CCGCCUAACACUGCCAAUGCCGGUCCCAUGCCCGAAUAAAAGUGGAGGGGGCGG [A29U G35A]: 0.11; for CCGCCUAACACUGCCAAUGCCGGUCCCAUGCCCGUAUAAAAGUGGAGGGGGCGG [A29U G35U]: 0.09. On to CCGCCUAACACUGCCAAUGCCGGUCCCAUGCCCGCAUAAAAGUGGAGGGGGCGG [A29U G35C], for which the self-cleavage amounted to 0.04.

Regarding CCGCCUAACACUGCCAAUCCCGGUCCCAUGCCCGGAUAAAAGUGGAGGGGGCGG [A29U G19C], the self-cleavage amounted to 0.03. For CCGCCUAACACUGCCAAUACCGGUCCCAUGCCCGGAUAAAAGUGGAGGGGGCGG [A29U G19A], the self-cleavage was 0.05.

For the variant CCGCCUAACACUGCCAAUUCCGGUCCCAUGCCCGGAUAAAAGUGGAGGGGGCGG [A29U G19U], the self-cleavage was found to be 0.05. On to CCGCCUAACACUGCCAAUGCCGGUCCCAUGCCCUGAUAAAAGUGGAGGGGGCGG [A29U G34U], for which the self-cleavage was 0.05. The same measure for CCGCCUAACACUGCCAAUGCCGGUCCCAUGCCCCGAUAAAAGUGGAGGGGGCGG [A29U G34C]: 0.05; for CCGCCUAACACUGCCAAUGCCGGUCCCAUGCCCAGAUAAAAGUGGAGGGGGCGG [A29U G34A]: 0.07.

As for CCGCCUAACACUGCCAAUGCCGGUCCCAAACCCGGAUAAAAGUGGAGGGGGCGG [G30A], the self-cleavage was 0.04.

Consider CCGCCUAACACUGCCAAGGCCGGUCCCAUGCCCGGAUAAAAGUGGAGGGGGCGG [A29U U18G], for which the self-cleavage turned out to be 0.25. CCGCCUAACACUGCCAACGCCGGUCCCAUGCCCGGAUAAAAGUGGAGGGGGCGG [A29U U18C]: the self-cleavage amounted to 0.13. As for CCGCCUAACACUGCCAAAGCCGGUCCCAUGCCCGGAUAAAAGUGGAGGGGGCGG [A29U U18A], the figure is 0.12; as for CCGCCUAACACUGCCAAUGCCGGUCCCAUGCCUGGAUAAAAGUGGAGGGGGCGG [A29U C33U], 0.08. As for CCGCCUAACACUGCCAAUGCCGGUCCCAUGCCAGGAUAAAAGUGGAGGGGGCGG [A29U C33A], the figure is 0.04. The same measure for CCGCCUAACACUGCCAAUGCCGGUCCCAUGCCGGGAUAAAAGUGGAGGGGGCGG [A29U C33G]: 0.04.
